Data set [1] has as its system T1, Chloroquine resistance transporter (Plasmodium falciparum), Q9N623 [K76T].
T1 sequence (whole entry): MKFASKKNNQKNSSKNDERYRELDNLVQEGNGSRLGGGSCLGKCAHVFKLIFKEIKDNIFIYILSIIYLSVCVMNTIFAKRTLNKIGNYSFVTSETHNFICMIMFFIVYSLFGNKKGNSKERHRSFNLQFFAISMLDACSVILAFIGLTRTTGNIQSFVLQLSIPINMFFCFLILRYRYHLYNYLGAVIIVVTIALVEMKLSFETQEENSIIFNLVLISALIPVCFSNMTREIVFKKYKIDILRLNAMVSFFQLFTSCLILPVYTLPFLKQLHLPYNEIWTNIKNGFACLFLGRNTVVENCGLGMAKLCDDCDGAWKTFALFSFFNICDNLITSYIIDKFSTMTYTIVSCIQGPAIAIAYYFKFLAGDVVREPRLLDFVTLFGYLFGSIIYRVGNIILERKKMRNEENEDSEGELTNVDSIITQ
Kind of data set: Inhibition of CRT K76T mutant in chloroquine-resistant Plasmodium falciparum NHP4559 assessed as reversal of chloroquine resistance by measuring reduction in chloroquine IC50 at 500 nM relative to chloroquine alone.

In another data set the test system is TAMH. Kind of data set: Cytotoxicity against TAMH assessed as reduction in cell viability by CellTiter-Glo assay. To be noted: Mus musculus. The format is cell-based. Summed up:
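For TAMH (hepatocyte line) and AC10 (cardiomyocyte line), viability was read by ATP luminescence (CellTiter-Glo), and the value reported is IC50.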
A general note: In ATP-based viability assays light output follows the ATP content of the culture.

The test system of data set [2] is Plasmodium falciparum. Kind of data set: Potentiation of chloroquine-induced antimalarial activity against chloroquine-sensitive Plasmodium falciparum HB3 isolate MRA-155 assessed as reduction in chloroquine IC50 at 500 nM relative to chloroquine alone. The format is functional.
Data set [3] concerns Plasmodium falciparum. Kind of data set: Intrinsic antimalarial activity against chloroquine-sensitive Plasmodium falciparum HB3 isolate MRA-155 assessed as reduction in parasite viability at 500 nM. The format is functional, organism-based.
The subject of data set [4] is T1, Chloroquine resistance transporter (Plasmodium falciparum), Q9N623 [K76T]. Kind of data set: Inhibition of CRT K76T mutant in chloroquine/artemisinin-resistant Plasmodium falciparum NHP4773 assessed as reversal of chloroquine resistance by measuring reduction in chloroquine IC50 at 500 nM relative to chloroquine alone.
For data set [5] the test system is unchanged. Kind of data set: Inhibition of CRT K76T mutant in chloroquine/artemisinin-resistant Plasmodium falciparum ARS272 assessed as reversal of chloroquine resistance by measuring reduction in chloroquine IC50 at 500 nM relative to chloroquine alone.
The nature of data set [6]: Permeability of compound incubated for 6 hrs at pH 7.4 by PAMPA. It is filed as ADME. To be noted: read-out: Peff.
Data set [7] deals with T1, Chloroquine resistance transporter (Plasmodium falciparum), Q9N623 [K76T]. Kind of data set: Inhibition of CRT K76T mutant in chloroquine/artemisinin-resistant Plasmodium falciparum ARS233 assessed as reversal of chloroquine resistance by measuring reduction in chloroquine IC50 at 500 nM relative to chloroquine alone.
The subject of data set [8] is Plasmodium falciparum. Kind of data set: Intrinsic antimalarial activity against intermediate chloroquine-resistant Plasmodium falciparum 7G8 isolate MRA-154 harboring CRT SVMNT haplotype mutant assessed as reduction in parasite viability at 500 nM. The format is functional, organism-based.
The nature of data set [9]: Resistance index, ratio of chloroquine IC50 for chloroquine-resistant Plasmodium falciparum K1 isolate MRA-159 CRT CVIET haplotype mutant to chloroquine IC50 for chloroquine-sensitive Plasmodium falciparum 3D7 isolate MRA-102 at 500 nM. In a few lines:
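Chloroquine IC50 was measured with the chemoreversal agent fixed at 500 nM in K1 or 7G8 and in sensitive 3D7 (means, n = 3). The resistance ratio is the chloroquine IC50 in K1 or 7G8 divided by the chloroquine IC50 in 3D7.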

In data set [10] the test system is Plasmodium falciparum. Kind of data set: Intrinsic antimalarial activity against chloroquine-sensitive Plasmodium falciparum 3D7 isolate MRA-102 assessed as reduction in parasite viability at 500 nM. The format is functional, organism-based.

Each structure is given as a SMILES string. Calls of active or inactive are those of the source. The calls are words filed in the database; no cut-off is given here. Some results are limits rather than exact numbers.

As a reminder, the IC50 is the concentration that inhibits the measured activity by half.

With `c1ccc(CN[C@@H]2C3CCN(CC3)[C@@H]2Cc2ccccc2)cc1` (relative stereo), the Ratio IC50 was found to be 0.47 in data set [1]; 1.12 in the data set on Plasmodium falciparum [2]; 0.45 in data set [4]; 0.43 in data set [5]; 0.43 in [7]; 6.4 in [9]. In addition, the IC50 with TAMH was over 100 µM. In addition, the result in the data set with Plasmodium falciparum [3], with Plasmodium falciparum [8] and with Plasmodium falciparum [10] was inactive. The Papp at 6 h in data set [6] amounted to 19.2 ×10⁻⁶ cm/s.
